Screening results: PubChem, Broad Institute
DENV2 CPE rescue: DENV2-induced cell death inhibition. DENV2-infected cells, cytopathic effect rescue, plate reader. AID 651640. CPE inhibition, % at 9.99 µM. 1.7% of 350,000 active; in the data active = CPE inhibition above about 20%, passing the limit was not always enough; tested in BHK-21 cells;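 note: 0% = median of neutral control wells and 100% = median of positive control wells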
CASP6 VEID inh: caspase-6 (human) enzyme inhibition; P55212; purified caspase-6, Z-VEID-R110 cleavage fluorescence; inhibition, % at 12.5 µM; 0.53% of 350,000 active; AID 686996;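 active = mean inhibition across replicates at least about 35%, with every replicate also reaching that limit, limit read from the data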;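 note: 0% = median of neutral control wells and 100% = no fluorescence left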
Target sequence (P55212 24-179 limits assumed): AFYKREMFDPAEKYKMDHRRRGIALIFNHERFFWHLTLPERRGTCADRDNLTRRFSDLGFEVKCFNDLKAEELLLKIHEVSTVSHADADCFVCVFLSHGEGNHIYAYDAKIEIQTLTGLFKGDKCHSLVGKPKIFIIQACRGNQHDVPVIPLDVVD
Target sequence (P55212 194-293 limits assumed): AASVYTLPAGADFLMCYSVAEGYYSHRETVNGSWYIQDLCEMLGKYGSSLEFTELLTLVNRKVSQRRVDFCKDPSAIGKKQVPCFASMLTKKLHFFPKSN
FN deposit inh: fibronectin deposition inhibition; 0.086% of 350,000 active; inhibition, % at 12.6 µM; AH1F fibroblasts, Alexa488-fibronectin deposition fluorescence, overnight; AID 743247;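 active = mean inhibition across replicates of 30% or more, regardless of how many single replicates reach that level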;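 note: positive control wells lacked labelled fibronectin entirely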
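Material – AH1F fibroblast monolayer, labelled fibronectin deposition · Reagent – labelled fibronectin 24 nM · Timing – 1 h adhesion, overnight exposure · Measured by – fluorescence at 485 nm excitation, 525 nm emission · Read-out – inhibition of fibronectin deposition signal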
CaV13 ICDI inh: Disruptors of the CACNA1D IQ motif to Ca2+-dependent inactivation inhibitor domain association, primary screening, Förster resonance energy transfer in intact living … | HEK cells, CFP/YFP FRET ICDI-IQ, plate reader, 10 min; percent FRET-ratio fall versus neutral wells | inhibition, % at 12.3 µM | 0.098% of 340,000 active | AID 743397;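 active = mean replicate inhibition of at least 30% and at least 1% of replicates passing that level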;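 note: 0% = median of the neutral control wells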
Xi reactivation: activators of X-chromosome reactivation in mouse fibroblasts | AID 743238 | 0.055% of 360,000 active | activation, % at 7.58 µM | XiGFP mouse fibroblasts, % GFP-positive cells imaging, 3 d; cells co-treated with 5-aza-dC sensitizer; scaled so ellipticine positive control = 100%;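 active = mean normalized replicate activation at least 10% and every replicate at or above 10%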;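 note: 0% = median of on-plate neutral control wells and 100% = ellipticine 6 µM median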
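material = 68-5-11 XiGFP fibroblast line | medium = DMEM plus 5-aza-dC sensitizer | schedule = 3 days compound exposure | benchmarks = positive control ellipticine, 6 µM final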
An asterisk follows results filed as active; ? = inconclusive; . = not tested or not shown; ! = a repeat was not active. An excerpt weighted towards active compounds, which were near 2% of everything screened.

SMILES | DENV2 CPE rescue | CASP6 VEID inh | FN deposit inh | CaV13 ICDI inh | Xi reactivation
CCCNC(=O)N1[C@H](CNC(C)=O)[C@@H](c2ccccc2)[C@@H]1CO | 30* | . | . | . | 0
COc1ccc(C2CC(=O)c3c(O)cc(O)cc3O2)cc1O (stereo not drawn) | 23* | 6 | . | . | .
CC(=O)/C(C#N)=C1\NC(=O)C(Cc2cc(Cl)ccc2Cl)S1 (stereo not drawn) | 57* | 8 | -2 | -2 | 0
CC(C)NC(=O)[C@@]1(C)c2ccccc2C(=O)N(Cc2ccccc2)[C@H]1c1ccc(CO)cc1 | -13 | -3 | . | . | .
CNC[C@H]1Oc2c(NS(=O)(=O)c3cccs3)cccc2C(=O)N([C@@H](C)CO)C[C@H]1C | 26* | 10 | 1 | . | 0
Nc1c(C(=O)Nc2ccc(S(=O)(=O)N3CCCC3)cc2)sc2nc3ccc(OC(F)(F)F)cc3cc12 | . | . | -6 | -6 | 4
CC(C)C1C(=O)N(Cc2cn(CCC3OCCO3)nn2)CCS(=O)(=O)N1Cc1ccc(-c2ccc(Cl)c(Cl)c2)cc1 (stereo not drawn) | 25* | 0 | 4 | -2 | 0
CC(C)(OC(=O)c1ccc(C#N)cc1)c1cc2ccccc2c(=O)o1 | 37* | 3 | -12 | -7 | 0
COc1ccc(CN(C)C[C@H]2OCCCC[C@H](C)Oc3ccc(NS(=O)(=O)c4cccs4)cc3C(=O)N([C@H](C)CO)C[C@H]2C)cc1 | 52* | -2 | . | . | 0
CC(=O)N1CC(=O)N2[C@H](CO)[C@@H](c3ccc(-c4ccccc4)cc3)[C@@H]2C1 | . | . | . | . | 1
C[C@@H]1CN([C@@H](C)CO)C(=O)c2ccccc2-c2ccccc2CO[C@H]1CN(C)S(=O)(=O)c1ccc(C(F)(F)F)cc1 | -9 | 0 | -9 | . | 1
CC(C)C[C@@H]1COCc2cn(nn2)CC[C@H](Cc2ccccc2)C(=O)N1 | -1 | 1 | 4 | . | 0
CC(C)(C)Cc1c(-c2cccc(Cl)c2)nc2ccc(Br)cn12 | 9 | 4 | -10 | -6 | 0
C/C(N)=C(/C#N)C(=O)CN1C(=O)NC(Cc2c[nH]c3ccccc23)C1=O (stereo not drawn) | ? | 48* | 1 | -4 | 1
Cc1ccc(CCNC(=O)C2CCN(S(=O)(=O)c3ccc4nc5c(c(C(=O)O)c4c3)CCCC5)CC2)cc1 | 7 | 62* | -9 | -3 | 0
CCOC(=O)N1CCN(C(=O)CN(C)S(=O)(=O)c2ccc3c(c2)c(=O)n(C)c(=O)n3C)CC1 | -4 | 42* | -9 | 0 | 0
COCC(=O)Nc1ccc2c(c1)OC[C@@H](C)N(C(=O)COC)C[C@H](C)[C@H](OC)CN(C)C2=O | 10 | -1 | -2 | . | 0
O=C(C[C@H]1CC[C@H]2[C@@H](COC[C@@H](O)CN2Cc2cccc(C(F)(F)F)c2)O1)NCCc1ccccc1 | 26* | 1 | 12 | . | 0
COc1ccc2c3c([nH]c2c1)[C@H](CO)N(C(=O)CC1CC1)CC31CN(C(=O)CC2CC2)C1 | ? | . | . | . | 0
CC(C)COc1ccc(-c2nn(-c3ccccc3)cc2/C=C2/SC(=S)N(CC(=O)O)C2=O)cc1 | -1 | 21 | -7 | -3 | 0
O=c1c2ccccc2nnn1Cc1ccc2ccccc2c1 | -2 | 2 | . | -31 | 73*
O=C(c1c(O)cc(O)cc1O)C1c2c(cc(O)c3c2O[C@H](c2ccc(O)cc2)[C@@H](O)C3)OC1c1ccc(O)cc1 (stereo partly drawn) | 4 | 37* | 6 | -5 | 0
O=C(c1ccccc1Cc1ccccc1)N1CCN(S(=O)(=O)c2ccccc2F)CC1 | 10 | 0 | 7 | -6 | 1
COc1cc2c3nnc(-c4ccc(F)cc4)c-3cn(Cc3ccccc3F)c2cc1OC | 12 | -7 | -55 | -61 | 114*
COc1ccccc1-c1ccc([C@@H]2[C@H](CO)N(C(C)=O)C23CN(C(C)=O)C3)cc1 | 28* | 1 | . | . | 0
SMILES | DENV2 CPE rescue | CASP6 VEID inh | FN deposit inh | CaV13 ICDI inh | Xi reactivation
Cc1noc(C)c1S(=O)(=O)Nc1ccc2c(c1)C(=O)N([C@H](C)CO)C[C@H](C)[C@@H](CN(C)Cc1ccc(Cl)c(Cl)c1)OCCCC[C@H](C)O2 | 1 | 0 | . | . | 0
Cc1ccc(C(=O)NCC(=O)Nc2ccc(S(=O)(=O)Nc3cc(C)nc(C)n3)cc2)cc1 | 56* | 0 | 0 | -2 | 0
COc1cccc(S(=O)(=O)N[C@@H]2C=C[C@H](CC(=O)NCc3ccc(F)cc3)O[C@@H]2CO)c1 | 33* | -3 | 4 | . | 1
C[C@@H]1CN([C@H](C)CO)C(=O)c2cc(NS(=O)(=O)c3cn(C)cn3)ccc2O[C@@H](C)CCCCO[C@@H]1CN(C)C(=O)c1ccncc1 | -9 | 1 | . | . | 0
CCS(=O)(=O)N1CC2(C1)[C@@H](c1ccccc1)[C@@H](CO)N2Cc1ccc(F)cc1 | 1 | -1 | -2 | . | 0
C[C@@H]1CN([C@H](C)CO)C(=O)c2cccc(NC(=O)Nc3cccc4ccccc34)c2O[C@@H]1CN(C)C | -3 | -1 | . | . | -1
C[C@H]1CN([C@@H](C)CO)C(=O)Cc2cc(NS(=O)(=O)c3ccc(Cl)cc3)ccc2O[C@@H]1CN(C)S(C)(=O)=O | -6 | -1 | . | . | 0
CC(C)NC(=O)N1[C@@H]2CN(CC(F)(F)F)C[C@H]1C2c1ccc(Br)cc1 (stereo partly drawn) | . | . | -2 | . | 0
O=C(C[C@@H]1C[C@@H]2c3cc(NC(=O)Cc4ccncc4)ccc3O[C@@H]2[C@@H](CO)O1)NCCN1CCCCC1 | 77* | 6 | . | . | 0
O=C(O)c1cccc(-c2ccc(/C=c3/sc4nc5ccccc5n4c3=O)o2)c1 | -2 | 37* | 7 | -7 | 0
O=C(c1ccc2c(c1)OCO2)N1CC(=O)N2[C@H](C1)[C@H](c1ccc(C#CCC3CCCC3)cc1)[C@@H]2CO | 1 | 4 | . | . | 0
COc1cccc(NC(=O)N2[C@@H]3CNC[C@H]2C3c2ccc(/C=C/c3ccccc3)cc2)c1 (stereo partly drawn) | 89*! | -1 | -2 | . | 0
Cc1noc(C)c1S(=O)(=O)Nc1ccc2c(c1)C(=O)N([C@H](C)CO)C[C@H](C)[C@H](CN(C)C(=O)NC1CCCCC1)O2 | -1 | 0 | -4 | . | 0
N#Cc1ccc(-c2ccc([C@H]3[C@@H](CO)N4CCCCN(S(=O)(=O)c5ccccc5)C[C@@H]34)cc2)cc1 | 46* | -2 | . | . | 0
